Active and inactive are the calls of the source. The rule behind the calls is not given here.
Legend:
Assay type in all cases: functional, cell-based
[1] = system: Bel-7402; test: Cytotoxicity against human Bel7402 by MTT assay
[2] = system: A549; test: Cytotoxicity against human A549 at 20 ug/ml by SRB assay
Outline: (§1)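 Growth of the tumour cell lines was tested with compound at concentrations up to 20 μg/mL. The lines were human lung adenocarcinoma A549, BEL-7402, human promyelocytic leukaemia HL-60 and murine lymphocytic leukaemia P388.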

[3] = system: P388; test: Cytotoxicity against mouse P388 at 20 ug/ml by MTT assay; outline: as §1
[4] = system: Bel-7402; test: Cytotoxicity against human Bel7402 at 20 ug/ml by MTT assay; outline: as §1
[5] = system: HL-60; test: Cytotoxicity against human HL60 at 20 ug/ml by MTT assay; outline: as §1

SMILES	Activity [1]	Activity [2]	Activity [3]	Activity [4]	Activity [5]
COC(=O)[C@H](CCCC(C)C)[C@H]1CC[C@H]2[C@@H]3CC[C@H]4CC(=O)C=C[C@]4(C)[C@H]3CC[C@]12C	Active	–	–	–	–
C=C(CC[C@@H](C)[C@H]1CC[C@H]2[C@@H]3CCc4cc(O)ccc4[C@H]3CC[C@]12C)C(C)C	–	inactive	inactive	inactive	inactive
CC(C)CCC[C@@H](C)[C@H]1CC[C@H]2[C@@H]3CCc4cc(O)ccc4[C@H]3CC[C@]12C	–	inactive	inactive	inactive	inactive
CC(C)/C=C/[C@@H](C)[C@H]1CC[C@H]2[C@@H]3CCc4cc(O)ccc4[C@H]3CC[C@]12C	–	inactive	inactive	inactive	inactive
C=C(CC[C@@H](C)[C@H]1CC[C@H]2[C@@H]3CCC4=CC(=O)C=C[C@]4(C)[C@H]3CC[C@]12C)C(C)C	–	inactive	inactive	inactive	inactive
CC(C)C/C=C/[C@@H](C)[C@H]1CC[C@H]2[C@@H]3CCc4cc(O)ccc4[C@H]3CC[C@]12C	–	inactive	inactive	inactive	inactive
CC(C)[C@H](C)/C=C/[C@@H](C)[C@H]1CC[C@H]2[C@@H]3CCc4cc(O)ccc4[C@H]3CC[C@]12C	–	inactive	inactive	inactive	inactive
CC(C)[C@@H](C)/C=C/[C@@H](C)[C@H]1CC[C@H]2[C@@H]3CCc4cc(O)ccc4[C@H]3CC[C@]12C	–	inactive	inactive	inactive	inactive
CC(C)C/C=C/[C@@H](C)[C@H]1CC[C@H]2[C@@H]3CCC4=CC(=O)C=C[C@]4(C)[C@H]3CC[C@]12C	–	inactive	inactive	inactive	inactive
CC(C)/C=C/[C@@H](C)[C@H]1CC[C@H]2[C@@H]3CCC4=CC(=O)C=C[C@]4(C)[C@H]3CC[C@]12C	–	inactive	inactive	inactive	inactive
CC1CC1/C=C/[C@@H](C)[C@H]1CC[C@H]2[C@@H]3CCc4cc(O)ccc4[C@H]3CC[C@]12C (stereo partly specified)	–	inactive	inactive	inactive	inactive

Source: ChEMBL document CHEMBL1687852, “Steroids with aromatic A-rings from the Hainan soft coral Dendronephthya studeri Ridley” (J Nat Prod, 2011)
